Reference: publication PMC10443334 (Microbial Biotechnology, 2023)
Each block holds one compound with its values, some of them ahead of it. Where a SMILES comes first, the peptide text is derived from it. Bridges are numbered along the chain shown (N, C = ends). [ ]: non-standard residue; d: D form. The star is where a group is joined. X1 = CC[C@H](C)CCCCC(=O)*; Dab = NCC[C@H](N)C(=O)O

Columns and labels:
THP-1 cells [1] = assay: NF-κB activation western blot; type: cell-based, human; conditions: TAK242 1 μM (infection) or 100 nM (LPS) for 1 h
In short: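 THP-1 cells were differentiated with PMA (10 ng/mL, 48 h). For infection, cells got TAK242 1 μM for 1 h, then washed log-phase BL21/pEmpty or BL21/pMCR-1 at MOI 50 in serum-free medium with kanamycin and IPTG for 4 h. For LPS, cells got TAK242 100 nM for 1 h, then purified LPS (1 μg/mL) for 4 h. Cell extracts were western blotted and relative band levels quantified.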

THP-1 cells [2] = assay: LDH release and caspase 1 western blot after OMV stimulation; type: cell-based, human; conditions: Wed 50 μM pre-treatment for 2 h, OMVs 20 μg protein/mL
In short: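 PMA-differentiated (10 ng/mL, 48 h) THP-1 macrophages were pre-treated with DMSO or 50 μM Wed, then exposed to OMVs (20 μg protein/mL) for 4 h at 37°C, 5% CO2. OMVs came from 8 h LB culture supernatants, filtered, concentrated on 100-kDa filters and pelleted at 150,000 g for 3 h. LDH in media was read by kit as % of 0.1% Triton X-100 lysis; lysates were western blotted with chemiluminescent quantitation.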

BL21/pMCR-1 [3] = assay: Time-killing kinetics; type: cell-based, E. coli; conditions: 16 μg/mL, 1 × 10^5 CFU/mL, IPTG, 37°C, agar plate dilution count
In short: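 Suspensions of IPTG-induced BL21/pMCR-1 (1 × 10^5 CFU/mL) were sub-cultured into tubes with IPTG, with or without test compound at 4 × MIC, at 37°C. Viable counts were taken by agar plate dilution at fixed time intervals. Data are mean ± SD from three independent experiments.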

BL21/pMCR-1 [4] = assay: Microdilution MIC/MBC; type: cell-based, E. coli; conditions: MIC ratio BL21/pMCR-1 vs BL21/pEmpty
In short: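 Broth microdilution MIC/MBC followed CLSI. Strains were E. coli BL21 carrying pET28a-mcr-1 or empty pET28a, grown in LB (pH 7.2–7.4) with 50 μg/mL kanamycin. MCR-1 expression was induced with 0.5 mM IPTG at 37°C with shaking at 220 rpm.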

Compound: CCOC(=O)C1=CCCC[C@H]1S(=O)(=O)Nc1ccc(F)cc1Cl [TAK242, Resatorvid]
p-P65 and p-IκB after infection or LPS stimulation (THP-1 cells [1]): inhibited

Compound: COc1cc(O)c2c(c1)oc(=O)c1c3cc(O)c(O)cc3oc21 [Wed, wedelolactone]
macrophage cell death and caspase-1 processing after OMV stimulation (THP-1 cells [2]): markedly reduced

increase of MIC against BL21/pMCR-1 compared to BL21/pEmpty (BL21/pMCR-1 [4]): 8 fold
Compound: CC[C@H](C)CCCCC(=O)N[C@@H](CCN)C(=O)N[C@H](C(=O)N[C@@H](CCN)C(=O)N[C@H]1CCNC(=O)[C@H]([C@@H](C)O)NC(=O)[C@H](CCN)NC(=O)[C@H](CCN)NC(=O)[C@H](CC(C)C)NC(=O)[C@@H](Cc2ccccc2)NC(=O)[C@H](CCN)NC1=O)[C@@H](C)O [polymyxin B, Polymyxin B sulphate] (X1-[Dab]T[Dab][Dab][Dab][dF]L[Dab][Dab]T; lactam 4-C (inferred); N-terminus assumed)
time to eradicate all bacteria (time-kill kinetics) (BL21/pMCR-1 [3]): 4 h
